Results collected from several papers.
Target: Receptor tyrosine-protein kinase erbB-2 (ERBB2, Homo sapiens, UniProt P04626)

With `Nc1ncc2c(n1)-c1c([nH]c3ccc(C#CC4CC4)cc13)CCCC2` the remaining binding was 91% (binding, competition with immobilised ligand; 1 µM).
With `CS(=O)(=O)N1CCCC(NC(=O)[C@H](CCC2CCCCC2)NC(=O)c2ccc(CNC(=O)c3cnc4ccccn34)cc2)C1` (some centres unmarked) the remaining binding was 100% (cell-free assay, competition with immobilised ligand; 0.1 µM).
For `C[C@@H]1CN(c2ccc3ncc(-c4ccc5[nH]nc(C6CC6)c5c4)n3n2)C[C@H](C)O1`, the remaining binding was 87% (binding, competition with immobilised ligand; 50 nM).
`O=C(NCCCN1CCOCC1)c1ccc(Nc2ncc(Cl)c(-c3ccc(Cl)s3)n2)cc1` gave a remaining binding of 80% (binding, competition with immobilised ligand; 1 µM).
For `O=C(Nc1cccnn1)N1CC(C/C=C/c2cncc(Oc3ccc(C(F)(F)F)cn3)n2)C1`, the remaining binding was 83% (cell-free assay, competition with immobilised ligand; 1 µM).
`CNC(=O)[C@@H]1CC[C@@H](n2c(-c3ccc4cnccc4c3)nc3ccc(C(=O)NCc4cccc(C(N)=O)c4)cc32)C1` gave a remaining binding of 100% (binding, competition with immobilised ligand; 1 µM).
For `Cc1cnc(Nc2ccc(C(=O)N3CCC(N4CCCC4)CC3)cc2)nc1-c1cc2ccccc2s1`, the remaining binding was 64% (binding, competition with immobilised ligand; 1 µM).
With `N#CC1(c2ccccn2)CCN(Cc2cc(C(=O)N3CCCC3)c(=O)n3ccccc23)CC1` the remaining binding was 95% (cell-free assay, competition with immobilised ligand; 1 µM).
`C[C@@H]1CCN(c2nccc(-c3cnn4ncccc34)n2)C1` gave a remaining binding of 90% (binding; 1 µM).
The remaining binding of `O=C(c1ccc(Nc2ncc(Cl)c(-c3ccc(Cl)s3)n2)cc1)N1CCC(N2CCCC2)CC1` is reported as 82% (binding, competition with immobilised ligand; 1 µM).
`O=C(Nc1c[nH]nc1C(=O)NC1CCNCC1)c1cc(F)cc(F)c1` has a remaining binding of 69% (binding, competition with immobilised ligand; 1 µM).
With `FC(F)(F)Oc1cccc(-c2cnc3ccc(-c4ccncc4)nn23)c1` the remaining binding was 57% (cell-free assay, competition with immobilised ligand; 5 µM).
With `N[C@@H]1CCN(c2nccc(-c3cnn4ncccc34)n2)C1` the remaining binding was 100% (binding; 1 µM).
`c1cncc(-c2cccc(Nc3nccc(NC4CCCCC4)n3)c2)c1` has a remaining binding of 51% (binding, competition with immobilised ligand; 10 µM).
`CN(C)c1nccc(-c2cnn3ncccc23)n1` gave a remaining binding of 100% (binding; 1 µM).
The remaining binding of `COc1cc(-c2cn(C3CCc4c(F)cccc4N(CC(F)(F)F)C3=O)nn2)ccc1-n1cnc(C)c1` (centres unmarked) is reported as 100% (cell-free assay, competition with immobilised ligand; 1 µM).
For `COc1ncc2cc3ccccc3nc2c1C#N`, the remaining binding was 70% (cell-free assay, competition with immobilised ligand; 5 µM).
`CS(=O)(=O)NCC[C@H](NC(=O)c1cncc2c1cnn2-c1ccc(F)cc1)c1ccnc(S(C)(=O)=O)c1` gave a remaining binding of 100% (cell-free assay, competition with immobilised ligand; 1 µM).
With `C[C@@H](c1ccc(-n2cnc3c(N)ncnc32)cc1)N1CCc2nn(C)c(Cc3ccccc3)c2C1=O` the remaining binding was 81% (binding, competition with immobilised ligand; 0.1 µM).
`Nc1cnc(N2CCc3cc(S(=O)(=O)Nc4c(F)cc(Cl)cc4F)cc(N4CCCC4=O)c32)nc1` gave a remaining binding of 100% (cell-free assay, competition with immobilised ligand; 1 µM).
The remaining binding of `CN(c1nccc(-c2cnn3ncccc23)n1)C1CC1` is reported as 85% (binding; 1 µM).
For `COc1cc(-c2cn(C3CCc4ccccc4N(CC(F)(F)F)C3=O)nn2)ccc1-n1ccc(C)n1` (centres unmarked), the remaining binding was 100% (cell-free assay, competition with immobilised ligand; 1 µM).
`CN(C)c1nccc(-c2cnc3ncccn23)n1` gave a remaining binding of 0% (binding; 1 µM).
